Experimental data from article PMC2761767 (Journal of medicinal chemistry, 2009).
Like-named read-outs stand apart in the source and are kept apart here.

Columns and labels:
[1] = tested on: HCT-116 (colon cancer) cells; experiment: MTT cytotoxicity assay, HCT-116; assay type: cell-based, human; settings: read-out: IC50, in vitro cytotoxicity, HCT-116, HCT-116 cells
HL-60 (leukemia) cells = experiment: MTT cytotoxicity assay, HL-60; assay type: cell-based, human; settings: read-out: IC50, in vitro cytotoxicity, HL-60, HL-60 cells
Hep 3B (hepatoma) cells = experiment: MTT cytotoxicity assay, Hep 3B; assay type: cell-based, human; settings: read-out: IC50, in vitro cytotoxicity, Hep 3B, Hep 3B cells
tubulin = experiment: Inhibition of [3H]colchicine binding to tubulin; settings: 1 µM tubulin, 5 µM [3H]colchicine, 10 min at 37 °C; for Inhibition of Colchicine Binding % inhibition at tested concentration, 1 µM: 1 µM inhibitor; for Inhibition of Colchicine Binding % inhibition at tested concentration, 5 µM: 5 µM inhibitor
[2] = tested on: DU145 (prostate cancer) cells; experiment: SRB cytotoxicity assay, DU145; assay type: cell-based, human; settings: read-out: IC50, in vitro cytotoxicity, DU145
Outline: (§1)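 Cells exposed to test compound or DMSO vehicle for the stated periods, then fixed with 10% TCA. Staining used 0.4% (w/v) sulforhodamine B in 1% acetic acid, with unbound dye washed out in 1% acetic acid. Bound dye was dissolved in 10 mM Trizma base and absorbance read at 515 nm. IC50 taken from the resulting absorbance data.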

[3] = tested on: A549 (non-small cell lung carcinoma) cells; experiment: SRB cytotoxicity assay, A549; assay type: cell-based, human; settings: read-out: IC50, in vitro cytotoxicity, A549
Outline: as §1

[4] = tested on: KB (epidermoid carcinoma of the nasopharynx) cells; experiment: SRB cytotoxicity assay, KB; assay type: cell-based, human; settings: read-out: IC50, in vitro cytotoxicity, KB
Outline: as §1

[5] = tested on: KB-VIN (p-glycoprotein-expressing epidermoid carcinoma of the nasopharynx) cells; experiment: SRB cytotoxicity assay, KB-VIN; assay type: cell-based, human; settings: read-out: IC50, in vitro cytotoxicity, Kb-VIN, KB-VIN cells (vincristine-resistant)
Outline: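 For A549, KB, KB-VIN and DU145, an SRB assay was used. Cells were exposed to the test compound or DMSO, fixed with 10% TCA and stained with 0.4% (w/v) SRB in 1% acetic acid. Unbound dye was washed out with 1% acetic acid, bound dye solubilized in 10 mM Trizma base, and absorbance read at 515 nm.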

[6] = tested on: seven human cancer cell lines (HL-60, HCT-116, A549, Hep 3B, KB, KB-VIN, DU145); experiment: In vitro cytotoxicity, all seven cancer cell lines together; assay type: cell-based; settings: read-out: IC50 values, range over all seven cancer cell lines
[7] = ip, once weekly for 3 courses; prior in vivo study; cited from earlier work
OVCAR-3 xenograft = settings: ip, once weekly for 3 courses, cited from earlier work
[8] = tested on: 60 human tumor cell lines; experiment: NCI screening against 60 human tumor cell lines; assay type: cell-based
[9] = mice model, unpublished data
[10] = tested on: HL-60, HCT-116, H226, A549, Hep G2 and A498 cancer cell lines; experiment: Cytotoxicity of deacetylated amides 46-53; assay type: cell-based; settings: read-out: IC50 values, cytotoxicity

| Compound | IC50 [1] [nM] | IC50 (HL-60 (leukemia) cells) [nM] | IC50 (Hep 3B (hepatoma) cells) [nM] | IC50 [2] [nM] | IC50 [3] [nM] | IC50 [4] [nM] | IC50 [5] [nM] | also measured |
| --- | --- | --- | --- | --- | --- | --- | --- | --- |
| 2-(1-Anthracenyl)-6,7-methylenedioxyquinolin-4-one [Compound 45] | 1600 | 530 | 2200 |  |  |  |  |  |
| 2-(1-Naphthalenyl)-6,7-methylenedioxyquinolin-4-one [Compound 39] | 70 | 70 | 70 | 130 | 130 | 130 | 190 | Inhibition of Colchicine Binding % inhibition at tested concentration, 1 µM (tubulin): 33%; Inhibition of Colchicine Binding % inhibition at tested concentration, 5 µM (tubulin): 67%; IC50 [6]: 70 to 190 nM |
| 2-(2-Benzo[b]furyl)-6,7-methylenedioxyquinolin-4-one [Compound 38] | > 1000 | > 1000 | > 1000 | > 1000 | > 1000 | > 1000 | > 1000 |  |
| 2-(2-Benzo[b]thienyl)-6,7-methylenedioxyquinolin-4-one [Compound 36] | > 1000 | > 1000 | > 1000 | > 1000 | > 1000 | > 1000 | > 1000 |  |
| 2-(2-Naphthalenyl)-6,7-methylenedioxyquinolin-4-one [Compound 40] | > 1000 | 500 | > 1000 | > 1000 | > 1000 | > 1000 | > 1000 |  |
| 2-(2-Quinolinyl)-6,7-methylenedioxyquinolin-4-one [Compound 43] | > 5000 | > 5000 | > 5000 | > 5000 | > 5000 | > 5000 | > 5000 |  |
| 2-(2-fluorophenyl)-6,7-methylenedioxyquinolin-4-one [CHM-1] |  |  |  |  |  |  |  | Maximum tolerated dose (MTD) [7]: > 200 mg/kg; Extension of life span of tumor-bearing mice (OVCAR-3 xenograft; 79 mg/kg): 79%; Extension of life span of tumor-bearing mice (OVCAR-3 xenograft; 134 mg/kg): 133%; Extension of life span of tumor-bearing mice (OVCAR-3 xenograft; 200 mg/kg): 124% |
| 2-(3-Benzo[b]furyl)-6,7-methylenedioxyquinolin-4-one [Compound 37] | 50 | 30 | 90 | 1870 | 2980 | 1050 | 590 | Inhibition of Colchicine Binding % inhibition at tested concentration, 1 µM (tubulin): 39%; Inhibition of Colchicine Binding % inhibition at tested concentration, 5 µM (tubulin): 51%; Growth inhibition, NCI preliminary screening ([8]; HCC-2998, KM-12, SF-539, SNB-75, SK-MEL-5, IGROV1, OVCAR-3): significantly inhibited the growth; Cytotoxicity against leukemia cell lines, NCI preliminary screening ([8]; many leukemia cell lines (Figure 5)): potent selective cytotoxicity |
| 2-(3-Benzo[b]thienyl)-6,7-methylenedioxyquinolin-4-one [Compound 1] | 140 | 170 | 60 | > 250 | > 250 | > 250 | > 250 | Inhibition of Colchicine Binding % inhibition at tested concentration, 1 µM (tubulin): 25%; Inhibition of Colchicine Binding % inhibition at tested concentration, 5 µM (tubulin): 61% |
| 2-(3-Quinolinyl)-6,7-methylenedioxyquinolin-4-one [Compound 42] | > 100 | > 100 | > 100 | > 100 | > 100 | > 100 | > 100 |  |
| 2-(4-Quinolinyl)-6,7-methylenedioxyquinolin-4-one [Compound 41] | > 5000 | > 5000 | > 5000 | > 5000 | > 5000 | > 5000 | > 5000 |  |
| 2-(5-Quinolinyl)-6,7-methylenedioxyquinolin-4-one [Compound 44] | > 10000 | > 10000 | > 10000 | > 10000 | > 10000 | > 10000 | > 10000 |  |
| COc1cccc(-c2cc(O)c3cc(N4CCCC4)ccc3n2)c1 [B, 2-(3-methoxyphenyl)-6-pyrrolinylquinolin-4-one] |  |  |  |  |  |  |  | Maximum tolerated dose (MTD) [7]: 25 mg/kg; Antitumor activity against the OVCAR-3 xenograft model (OVCAR-3 xenograft; at MTD 25 mg/kg, prior in vivo study): moderate antitumor activity |
| O=P([O-])(O)Oc1cc(-c2ccccc2F)nc2cc3c(cc12)OCO3.[Na+] [CHM-1-P-Na] |  |  |  |  |  |  |  | Metabolism of the 6,7-methylenedioxy moiety [9]: metabolized to an ortho-quinone |
| O=C(Nc1ccc2c(c1)OCO2)c1csc2ccccc12 [Compound 46, N-(1,3-Benzodioxol-5-yl)-1-benzothiophene-3-carboxamide] |  |  |  |  |  |  |  | IC50 [10]: > 10000 nM |
| O=C(Nc1ccc2c(c1)OCO2)c1ccc2ccccc2c1 [Compound 50, N-(1,3-Benzodioxol-5-yl)naphthalene-2-carboxamide] |  |  |  |  |  |  |  | IC50 [10]: > 10000 nM |
| O=C(Nc1ccc2c(c1)OCO2)c1ccnc2ccccc12 [Compound 51, N-(1,3-Benzodioxol-5-yl)quinoline-4-carboxamide] |  |  |  |  |  |  |  | IC50 [10]: > 10000 nM |
| O=C(Nc1ccc2c(c1)OCO2)c1cccc2ncccc12 [Compound 53, N-(1,3-Benzodioxol-5-yl)quinoline-5-carboxamide] |  |  |  |  |  |  |  | IC50 [10]: > 10000 nM |
